Test results reported in ChEMBL document CHEMBL1165962, “Rearranged diterpenoids from the biotransformation of ent-trachyloban-18-oic acid by Rhizopus arrhizus” (J Nat Prod, 2010).
The source made the active and inactive calls. The calls are words filed in the database; no cut-off is given here.

What was measured:
Bcl-2-like protein 1 = Bcl-2-like protein 1 (Homo sapiens, UniProt Q07817); assay: Displacement of fluorescently-tagged BH3 peptide from Bcl-XL by fluorimetric assay
In short: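 Fluorescence-polarization competition assay in which test compound displaces a fluorescent-tagged Bak BH3-domain peptide from Bcl-xL. Unlabeled Bak(BH3) peptide served as the positive control. Output was percent inhibition of labeled-peptide binding, or IC50 as the concentration giving 50% inhibition.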

HCT-116 [1] = assay: Cytotoxicity against human HCT116 cells at 10 ug/mL; format: functional, cell-based
In short: (§1)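 Single-concentration screen at 10 µg/mL in KB (oral epidermoid carcinoma) and HCT-116 (human colon carcinoma) cells, run by a previously published cytotoxicity method. Taxotere served as the reference.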

KB [2] = assay: Cytotoxicity against human KB cells at 10 ug/mL; format: functional, cell-based; in short: as §1
KB [3] = assay: Cytotoxicity against human KB cells; format: functional, cell-based
In short: (§2)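 Growth inhibition measured by a previously published method in KB (oral epidermoid carcinoma) and HCT-116 (human colon carcinoma) cells. Taxotere served as the reference compound. IC50 was reported.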

HCT-116 [4] = assay: Cytotoxicity against human HCT116 cells; format: functional, cell-based; in short: as §2

Sequence of Bcl-2-like protein 1 (Q07817 whole entry): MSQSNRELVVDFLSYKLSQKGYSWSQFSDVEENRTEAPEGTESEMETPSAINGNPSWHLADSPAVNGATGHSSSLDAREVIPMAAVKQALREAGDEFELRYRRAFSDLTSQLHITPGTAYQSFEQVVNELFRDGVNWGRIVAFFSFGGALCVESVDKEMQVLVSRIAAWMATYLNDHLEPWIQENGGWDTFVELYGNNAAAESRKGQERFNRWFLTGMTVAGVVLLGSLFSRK

Row | IC50 (Bcl-2-like protein 1) | IC50 (Bcl-2-like protein 1; read-out: IC50) | SMILES | inhibition (HCT-116 [1]) | inhibition (KB [2]) | IC50 (KB [3]) | IC50 (HCT-116 [4])
1 | Not Active |  | CC1=C[C@]23CC[C@@H]4[C@](C)([C@H](O)CC[C@@]4(C)C(=O)O)[C@H]2[C@H]2[C@H](C3)[C@@H]12 | inactive | inactive | > 31.6 µM | > 31.6 µM
2 | Not Active |  | CO[C@@]1(C)C[C@]23CC[C@@H]4[C@](C)([C@H](O)CC[C@@]4(C)C(=O)O)[C@H]2C=C[C@@H]1C3 | inactive | inactive | > 28.7 µM | > 28.7 µM
3 |  | 400 µM | C[C@]12CCC[C@@](C)(C(=O)O)[C@@H]1CC[C@]13C[C@@H]4[C@H](C[C@H]12)[C@]4(C)C3 |  |  |  | 

More lines, now with the values behind:

Row | SMILES | IC50 (Bcl-2-like protein 1) | IC50 (Bcl-2-like protein 1; read-out: IC50) | inhibition (HCT-116 [1]) | inhibition (KB [2]) | IC50 (KB [3]) | IC50 (HCT-116 [4])
4 | C[C@]12C[C@]34CC[C@@H]5[C@](C)([C@H](O)CC[C@@]5(C)C(=O)O)[C@@H]3C[C@H]1[C@H]2C4 | Not Active |  | inactive | inactive | > 31.4 µM | > 31.4 µM
5 | C[C@]12[C@H](O)CC[C@@](C)(C(=O)O)[C@@H]1CC[C@]13C[C@@H](C=C[C@@H]12)[C@@](C)(O)C3 | Not Active |  | inactive | inactive | > 29.9 µM | > 29.9 µM
6 | C[C@]12CCC[C@@](C)(C(=O)O)[C@@H]1CC[C@]13C[C@@H]4[C@H](C[C@H]12)[C@]4(CO)C3 |  | 220 µM | inactive | inactive | > 31.4 µM | > 31.4 µM
7 | CC(=O)O[C@@]12CO[C@@H]1C[C@H](O)[C@@]1(C)C(=O)[C@H](O)C3=C(C)[C@@H](OC(=O)[C@H](O)[C@@H](NC(=O)OC(C)(C)C)c4ccccc4)C[C@@](O)([C@@H](OC(=O)c4ccccc4)[C@H]21)C3(C)C [DOCETAXEL] |  |  |  |  | 0.00015 µM | 0.0012 µM
8 | C[C@]12CCC[C@@](C)(C(=O)O)[C@@H]1CC[C@]13C[C@@H](C=C[C@@H]12)[C@@](C)(O)C3 |  | 380 µM | inactive | inactive | > 31.4 µM | > 31.4 µM
